# DAGLB inh: blocks human DAGLB lipase activity. Q8NCG7. HEK293T DAGLB membrane lysate, EnzChek fluorogenic substrate. inhibition, % at 5.17 µM. 0.059% of 340,000 active. AID 504411; in the data active = inhibition above about 34%;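 also: 0% = enzyme with vehicle and 100% = wells lacking enzyme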
# PLC-beta3 inh: blocks human PLC-beta3 enzyme activity; Purified PLC-beta3, fluorogenic substrate, fluorescence; inhibition, % at 12.2 µM; Q01970; AID 720704; 0.18% of 370,000 active; in the data active = inhibition above about 11%;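 also: 0% = median of compound wells on plate and 100% = full blocker control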
# PLC-gamma1 inh: blocks human PLC-gamma1 enzyme activity. P19174. purified PLC-gamma1, fluorogenic substrate, fluorescence. inhibition, % at 12.2 µM. 0.84% of 370,000 active
# HGIII-sPLA2 inh: Blocks human group III sPLA2 activity | inhibition, % at 12.2 µM | 0.56% of 370,000 active | Q9NZ20 | AID 743126 | QFRET BODIPY PC-A2 liposome hydrolysis, fluorescence;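 active = inhibition above mean plus 3 SD of compounds lying within the high and low control bounds, cut at about 19% in these data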;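 also: 0% = median of test compound wells and 100% = no enzyme DMSO wells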
# Target sequence (Q9NZ20 whole entry, looked up): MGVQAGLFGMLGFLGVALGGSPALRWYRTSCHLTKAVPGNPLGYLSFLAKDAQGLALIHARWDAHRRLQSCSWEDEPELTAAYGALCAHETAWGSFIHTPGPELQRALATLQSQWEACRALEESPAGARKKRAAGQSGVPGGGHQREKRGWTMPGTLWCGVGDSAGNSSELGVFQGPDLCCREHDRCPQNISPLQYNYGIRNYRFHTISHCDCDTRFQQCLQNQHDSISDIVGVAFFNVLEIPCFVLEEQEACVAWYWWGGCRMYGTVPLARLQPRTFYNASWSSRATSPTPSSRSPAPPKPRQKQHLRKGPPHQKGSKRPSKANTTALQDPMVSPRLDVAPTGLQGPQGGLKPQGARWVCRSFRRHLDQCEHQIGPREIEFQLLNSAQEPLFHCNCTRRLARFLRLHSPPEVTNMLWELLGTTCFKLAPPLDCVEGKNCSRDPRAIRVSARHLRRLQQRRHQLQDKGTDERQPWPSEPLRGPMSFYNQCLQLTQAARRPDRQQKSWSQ
# Tb MetRS inh: blocks T. brucei methionyl-tRNA synthetase activity | inhibition, % at 11.9 µM | 0.4% of 360,000 active | AID 624268 | purified T. brucei MetRS, ATP depletion, Kinase-Glo luminescence;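 active = inhibition above a per-plate cutoff of the control wells' mean inhibition plus 3 SD, cut at about 5.5% in these data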;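 also: 0% = DMSO wells median and 100% = median of wells with control inhibitor compound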
#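 Material: parasite MetRS enzyme / Replication: singlicate, one well per compound / Signal: luminescence of leftover ATP / Schedule: 2 h aminoacylation at 25 °C after 15 min preincubation / Medium: HEPES-MgCl2-KCl buffer plus DTT, spermine, BSA, pyrophosphatase / Doses: 11.9 µM single point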
# TbMetRS confirm: Trypanosoma brucei MetRS inhibition confirmed; shares compounds with Tb MetRS inh; T. brucei MetRS enzyme, luminescence (ATP depletion); inhibition, % at 11.9 µM; 93% of 1,400 active; AID 624412; in the data active = inhibition above about 7%
# Jurkat cytotox: counter-screen for T. brucei MetRS inhibitors: Jurkat cell cytotoxicity; 12% of 1,400 active; inhibition, % at 8.3 µM; shares compounds with Tb MetRS inh; Jurkat cells viability, ATP luminescence; in the data active = inhibition above about 15%;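 also: 0% = vehicle and 100% = reference inhibitor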
# TbMetRS FP orth: orthogonal test for Trypanosoma brucei MetRS inhibitors | shares compounds with Tb MetRS inh | purified T. brucei MetRS, fluorescence polarization | inhibition, % at 11.9 µM | 44% of 1,400 active; in the data active = inhibition above about 17%;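 also: 0% = vehicle wells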
# PLCg1 ctr: counter-screen for PLC-beta3 inhibitors: inhibitors of human PLC-gamma1; shares compounds with PLC-gamma1 inh; purified PLC-gamma1, fluorogenic substrate, fluorescence; inhibition, % at 12.3 µM; 3.1% of 3,300 active; AID 743258
# PLCbeta3 conf: confirmation of human PLC-beta3 inhibitors. shares compounds with PLC-gamma1 inh. purified PLC-beta3, fluorogenic substrate fluorescence. inhibition, % at 12.3 µM. 1% of 3,300 active. AID 743261; in the data active = inhibition above about 11%
# hGIII sPLA2 conf: human GIII-sPLA2 inhibition, confirmation; 34% of 2,000 active; recombinant hGIII-sPLA2, BODIPY PC-A2 QFRET fluorescence; AID 743280; inhibition, % at 12.2 µM; shares compounds with HGIII-sPLA2 inh;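 active = mean inhibition across triplicates above the hit cutoff set in the earlier primary screen, cut at about 19% in these data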;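 also: 0% = enzyme with DMSO and 100% = DMSO wells lacking enzyme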
# 535nm interf: 535nm fluorescence interference, HGIII-sPLA2 counter-screen; shares compounds with HGIII-sPLA2 inh; BODIPY FL product fluorescence interference, QFRET; inhibition, % at 12.2 µM; 8.5% of 2,000 active; AID 743282;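 active = average inhibition above the solvent-only control mean plus 3 SD, cut at about 6% in these data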;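 also: 0% = DMSO with substrate plus product and 100% = DMSO with substrate alone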
# Numbers without * were called inactive; / = not tested or not shown; ! = not active in a repeat. Only some compounds are listed: those with a hit (about 1.9% of all), similar ones and a draw of the others. Rule as the data show it, unless noted: active = inhibition above about 9.5%; inactive = the rest.
SMILES,DAGLB inh,PLC-beta3 inh,PLC-gamma1 inh,HGIII-sPLA2 inh,Tb MetRS inh,PLCg1 ctr,PLCbeta3 conf,others
Cc1ccc(C2CC2C(=O)NNC(=S)Nc2cccc(Cl)c2)cc1 (stereo not given),3.7,3.7,7.0,22.6*,6.5*,/,/,TbMetRS confirm=13.8*;Jurkat cytotox=-0.1;TbMetRS FP orth=9.6;hGIII sPLA2 conf=-9.3;535nm interf=10.0*
COC(=O)c1ccc(C(c2c(C)n(C)n(-c3ccccc3)c2=O)c2c(C)n(C)n(-c3ccccc3)c2=O)cc1,0.8,9.3,12.2*,7.8,0.2,1.9,4.5,
COC(=O)C1=C(C)N(C)C(=NCc2ccc(OC)cc2)NC1c1cccc(Cl)c1 (stereo not given),/,3.7,1.1,1.0,/,/,/,
CCCC(=O)OC[C@H]1CN(C2CCCC2)S(=O)(=O)c2c(Oc3ccc(F)cc3)cccc2O1,/,5.6,-0.3,-10.1,/,/,/,
Cn1c(CCN2CCCCC2)nc2cc([N+](=O)[O-])ccc21,-1.5,5.6,4.0,-4.2,-1.4,/,/,
COc1ccc(C(=O)NNC(=S)NC(=O)/C=C/c2cccs2)cc1,-0.4,-0.1,0.1,0.3,1.0,/,/,
COCC(C)n1c(-c2ccc3c(c2)NC(=O)CO3)csc1=Nc1ccc(OC(F)F)cc1 (stereo not given),-0.1,4.5,12.2*!,1.5,0.2,4.1,3.1,
CCc1ccc(NC(=O)Cn2c(=O)oc3cc(S(=O)(=O)N4CCOCC4)ccc32)cc1,3.3,3.2,1.0,-6.0,14.6*,/,/,TbMetRS confirm=11.7*;Jurkat cytotox=1.4;TbMetRS FP orth=5.2
CC(C)C(c1nnnn1Cc1ccco1)N1CCN(c2cccc(Cl)c2)CC1 (stereo not given),-6.5,1.8,12.4*,-2.6,-0.1,-4.6,-5.8,
CCc1cc(Cn2nc(-c3ccccc3)cc2C(=O)NCc2cccc(Br)c2)on1,-10.1,2.4,3.1,-27.9,53.1*,/,/,TbMetRS confirm=77.2*;Jurkat cytotox=4.4;TbMetRS FP orth=69.5*
Cc1cc(C)nc(SCc2nnc(SCC(=O)Nc3nc(-c4ccccc4)cs3)n2-c2ccccc2)n1,-2.2,6.8,11.4*,-0.5,0.1,-2.8,0.1,
CC1CCC(NC(=O)CCN2C(=O)C3CC=CCC3C2=O)CC1 (stereo not given),2.2,0.3,12.1*,0.1,-0.6,-1.6,1.4,
COc1ccc(Cl)cc1NC(=S)N1CCC(c2ccc(C)cc2)C1 (stereo not given),-17.2,-6.7,1.5,7.0,-1.7,/,/,
Cc1ccc2nc(N/C(=N/S(=O)(=O)c3cccs3)c3ccccc3Cl)sc2c1,10.9,-32.5,-17.5,-51.0,6.8*,/,/,TbMetRS confirm=13.4*;Jurkat cytotox=4.1;TbMetRS FP orth=7.8
Cc1cc(N2CCCCC2)nc(SCc2ccc(C#N)cc2)n1,-4.2,6.0,10.6*,-21.6,-0.3,-1.3,-1.2,
CC(C)OC(=O)CSc1nc2c(c(C3CC=CCC3)c1C#N)CCC2 (stereo not given),-28.7,3.6,9.6*,-3.1,-1.1,-6.8,-5.5,
Cc1ccc2c(CSc3nncn3C)cc(=O)oc2c1C,-1.1,4.5,10.9*,-8.2,-0.9,-9.2,-0.7,
CCOc1ccccc1NC(=O)c1cccc(NC2=NC3CS(=O)(=O)CC3S2)c1 (stereo not given),0.5,6.7,12.8*,10.0,-0.3,-0.8,1.9,
O=C(NC(=S)Nc1cccc(NC(=S)NC(=O)c2ccco2)n1)c1ccco1,-1.7,-11.0,-2.5,9.3,-1.0,/,/,
COC(=O)[C@]12C[C@H](CC(=O)NCc3ccc(C)o3)C(=O)N(Cc3ccc(Cl)cc3Cl)C1=C[C@H](C(C)C)O[C@@H]2C1CC1,/,1.8,-0.9,-16.2,/,/,/,
Cc1ccccc1-n1c(SC(C)C(N)=O)nnc1-c1cccnc1 (stereo not given),3.2,1.9,11.4*,2.1,-0.7,-2.2,0.8,
O=C(CSc1nc2ccccc2n1CCc1ccccc1)N1CCOCC1,0.3,0.0,-1.9,6.3,0.0,/,/,
Cc1cc2c(c(=O)o1)[C@@]1(C(=O)N(C)c3ccc([N+](=O)[O-])cc31)C1=C(CCCC1=O)O2,/,10.4,9.5*,5.9,/,-1.6,0.9,
Cc1cccc(NC(=O)C2CCCN2C(=O)Oc2ccccc2)c1 (stereo not given),1.6,-3.2,8.7,5.0,-0.7,/,/,
CCN1C(=O)c2ccccc2S(=O)c2ccc(C(=O)N3CCCCCC3)cc21 (stereo not given),2.7,11.1*,5.6,-1.4,-0.5,-6.5,-4.2,
SMILES,DAGLB inh,PLC-beta3 inh,PLC-gamma1 inh,HGIII-sPLA2 inh,Tb MetRS inh,PLCg1 ctr,PLCbeta3 conf,others
O=C(NN=Cc1cccc(OCc2ccccc2)c1)c1cc(-c2ccc(Cl)cc2)n[nH]1,/,4.1,0.9,-10.9,/,/,/,
Oc1ccc(C[C@H]2CNCCN2CCC23CC4CC(CC(C4)C2)C3)cc1,2.9,11.1*,9.8*,1.2,-0.3,-5.8,-1.5,
c1ccc(N2CCOCCOCCOCCOCC2)cc1,-0.2,5.4,12.1*,8.4,-0.2,2.3,1.8,
CN(C)c1ccc(C(=O)NCCc2ccccc2-c2ccccc2CCC(=O)NCc2ccccc2)cc1,/,3.5,0.3,3.4,/,/,/,
COC(=O)[C@]1(CNC(=O)NCCc2ccc(OC)c(OC)c2)CC(=O)N(C)[C@@H]1c1ccccc1,/,4.5,4.3,3.2,/,/,/,
CCN(CC)C(=O)Cn1c2ccccc2c2nc3n(c(=O)c21)CCS3,/,-1.1,2.6,7.2,/,/,/,
C[C@H]1Cn2nncc2Cn2c3ccccc3c(=O)n21,/,-33.2,-26.1,2.4,/,/,/,
CCn1c(NCc2ccccc2NS(=O)(=O)c2ccc(C)cc2)nc2ccccc21,-1.6,12.3*,8.9,-11.1,-0.1,-0.1,0.2,
COC(=O)N/N=C\c1c(C)nn(-c2ccccc2)c1Cl,1.9,2.2,1.6,-5.7,0.1,/,/,
O=C(NCc1cccs1)c1csc(COCCO)n1,/,-3.6,0.6,14.2,0.0,/,/,
O=C(C[n+]1ccccc1)N/N=C/c1ccco1,/,3.4,9.5*,6.4,-0.8,5.3,2.1,
CCCCOCCCNC(=O)C[C@@H]1C[C@]2(C(=O)OCC)CCC3=C2N(CCC3)C1=O,/,2.9,1.2,1.1,/,/,/,
O=C(Nc1nc2c(Cl)cccc2s1)c1ccc([N+](=O)[O-])o1,7.4,-4.0,-0.7,12.9,-0.5,/,/,

# Screening data from PubChem BioAssay.
